The values below come from ChEMBL document CHEMBL3392999 (J Med Chem, 2014).

Data set [1] deals with HEK293. Nature of the data set: Cytotoxicity against human HEK293 cells after 3 days by MTT assay. The data set is classed as cell-based. To be noted: HEK293, 72 h. The method, boiled down: (§1)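 HT-29, MCF-7 and HEK293 cells were grown in DMEM (1 g/L glucose, 2 mM glutamine, antibiotics, amphotericin, 10% FBS). Serial dilutions of compound in DMSO were added to 5 x 10^3 cells/well for 3 days at 37 °C, 5% CO2. MTT was then added for 4 h, formazan was dissolved in 0.04 N HCl/2-propanol and read at 550 nm, in triplicate. IC50 is the 50% growth inhibition. The ratios are HEK293 IC50 over HT-29 or MCF-7 IC50.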
(In general: Tetrazolium dyes change colour on reduction, which living cells bring about.)

A short description of data set [2]: Selectivity ratio of IC50 for human HEK293 cells to IC50 for human HT29 cells. The data set is classed as ADME, cell-based. To be noted: HEK293 cells versus HT29 cells, read-out: Ratio IC50. The method, boiled down:
as §1

Data set [3] can be described thus: Selectivity ratio of IC50 for human HEK293 cells to IC50 for human MCF7 cells. The settings on record: HEK293 cells versus MCF7 cells, read-out: Ratio IC50. The class given is ADME, cell-based. In short, it runs like this:
as §1

In data set [4] the test system is HT-29. The data set is described as follows: Cytotoxicity against human HT-29 cells after 3 days by MTT assay. The data set is classed as functional, cell-based. To be noted: HT-29, 72 h. In short, it runs like this:
as §1

Data set [5] relates to MCF7. The data set is described as follows: Cytotoxicity against human MCF7 cells after 3 days by MTT assay. To be noted: MCF7, 72 h. The data set is classed as functional, cell-based. In short, it runs like this: as §1
A short description of data set [6]: Cytotoxicity against human A2780AD cells after 24 hrs by MTT assay. The class given is functional, cell-based. To be noted: A2780 ADR. The method, boiled down: (§2)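 Ovarian carcinoma A2780 and its P-glycoprotein-overexpressing MDR subline A2780AD were cultured in RPMI 1640 with 10% FCS, glutamine, antibiotics and 0.25 units/mL bovine insulin. Cytotoxicity was measured by a modified MTT assay. IC50 is 50% growth inhibition, averaged over three measurements. The resistance factor is A2780AD IC50 divided by A2780 IC50.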

Data set [7] is described as follows: Resistance factor, ratio of IC50 for human A2780AD cells to IC50 for human A2780 cells. The data set is classed as functional, A2780 ADR. In short, it runs like this:
as §2

The target in data set [8] is T1, Tubulin (Homo sapiens) (UniProt P68371+Q9H4B7+P0DPH7+P68366+Q13509+Q71U36+P04350+Q3ZCM7+P07437+P68363+Q9BQE3+Q6PEY2+Q13885+Q9BVA1+Q9BUF5). The data set is described as follows: Inhibition of purified tubulin (unknown origin) assessed as critical concentration of tubulin required to produce assembly at 25 uM after 30 mins by spectrophotometry. The class given is protein-complex assay. In short, it runs like this: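 Calf-brain tubulin (20 µM) was incubated 30 min at 37 °C in glycerol assembly buffer (3.4 M glycerol, 10 mM sodium phosphate, 1 mM EGTA, 1 mM GTP, pH 6.5) with ligand at varying concentrations or DMSO vehicle. The critical concentration for assembly was then calculated from the processed samples. Values are averages of replicate measurements.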

The subject of data set [9] is A2780. The data set is described as follows: Cytotoxicity against human A2780 cells after 24 hrs by MTT assay. The data set is classed as functional, cell-based. The settings on record: A2780, 24 h.
Data set [10] can be described thus: Depolymerization of microtubule cytoskeleton in human A549 cells assessed as aberrant mitosis at 10 uM after 24 hrs by hoechst 33342-based fluorescence microscopy. The data set is classed as cell-based. In short, it runs like this:
(§3)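 A549 cells were cultured overnight on 12 mm round coverslips, then incubated 24 h with ligand or DMSO vehicle. Cells were permeabilized with Triton X-100 and fixed with 3.7% formaldehyde. Microtubules were stained with DM1A anti-α-tubulin monoclonal antibody and DNA with Hoechst 33342, then examined by epifluorescence microscopy with a cooled CCD camera.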

The test system of data set [11] is A549. Nature of the data set: Cell cycle arrest at G2/M phase in human A549 cells at 5 to 10 uM after 20 hrs. The data set is classed as functional. In short, it runs like this:
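A549 cells (RPMI 1640, 10% FCS, glutamine, antibiotics) were exposed to ligand or DMSO vehicle for 20 h. They were then fixed, RNase-treated and stained with propidium iodide. DNA content was measured by flow cytometry, and G2/M accumulation was read at the lowest concentration giving maximal arrest.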

Data set [12] in a line: Depolymerization of microtubule cytoskeleton in human A549 cells assessed as aberrant mitosis at 5 uM after 24 hrs by hoechst 33342-based fluorescence microscopy. The data set is classed as cell-based. The method, boiled down: as §3
The target in data set [13] is T1, Tubulin (Homo sapiens). Nature of the data set: Inhibition of purified tubulin (unknown origin) assessed as concentration of compound in supernatant solution at 30 uM after 1 hr. The data set is classed as protein-complex assay. In short, it runs like this: (§4)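 In one set, mixtures stood 1 h at 37 °C and were extracted with dichloromethane. In another, microtubules were allowed to assemble and were ultracentrifuged, and the supernatant and pellet were extracted separately. Ligand in each extract was quantified against a 30 µM tubulin-free reference.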

Data set [14] in a line: Depolymerization of microtubule cytoskeleton in human A549 cells at 1 uM after 24 hrs by hoechst 33342-based fluorescence microscopy. The data set is classed as cell-based. In short, it runs like this:
as §3

Data set [15] addresses T1, Tubulin (Homo sapiens). The data set is described as follows: Inhibition of purified tubulin (unknown origin) assessed as concentration of compound in pellet solution at 30 uM after 1 hr. The class given is protein-complex assay. The method, boiled down:
as §4

The target in data set [16] is T1, Tubulin (Homo sapiens). Nature of the data set: Inhibition of purified tubulin (unknown origin) assessed as concentration of compound in dichloromethane solvent at 30 uM after 1 hr. The class given is protein-complex assay. The method, boiled down: as §4
Data set [17] can be described thus: Depolymerization of microtubule cytoskeleton in human A549 cells assessed as DNA forming a ball without microtubules at 5 uM after 24 hrs by hoechst 33342-based fluorescence microscopy. The class given is cell-based. In short, it runs like this: as §3
A short description of data set [18]: Depolymerization of microtubule cytoskeleton in human A549 cells assessed as DNA forming a ball without microtubules at 10 uM after 24 hrs by hoechst 33342-based fluorescence microscopy. The data set is classed as cell-based. In short, it runs like this: as §3
Data set [19] in a line: Depolymerization of microtubule cytoskeleton in human A549 cells at 5 uM after 24 hrs by hoechst 33342-based fluorescence microscopy. The data set is classed as cell-based. In short, it runs like this: as §3
The nature of data set [20]: Depolymerization of microtubule cytoskeleton in human A549 cells assessed as aberrant mitosis at 50 nM after 24 hrs by hoechst 33342-based fluorescence microscopy. The class given is cell-based. The method, boiled down:
(§5)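 A549 cells grown overnight on 12 mm round coverslips, then 24 h with compound or DMSO vehicle. Cells permeabilized with Triton X100 and fixed in 3.7% formaldehyde. Microtubules stained with DM1A α-tubulin monoclonal antibody, DNA with Hoechst 33342. Examined by epifluorescence microscopy with cooled CCD imaging; mitotic spindles inspected.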

In data set [21] the test system is A549. The data set is described as follows: Cell cycle arrest at G2/M phase in human A549 cells at 50 nM after 20 hrs. The data set is classed as functional, cell-based. In short, it runs like this: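 A549 human lung carcinoma cells in RPMI 1640 with 10% FCS, glutamine and antibiotics, exposed for 20 h to compound or DMSO vehicle. Cells were fixed, RNase-treated and stained with propidium iodide. DNA content was measured by flow cytometry to give G2/M fraction.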

A short description of data set [22]: Depolymerization of microtubule cytoskeleton in human A549 cells at 50 nM after 24 hrs by hoechst 33342-based fluorescence microscopy. The data set is classed as cell-based. The method, boiled down: as §5
A short description of data set [23]: Depolymerization of microtubule cytoskeleton in human A549 cells assessed as DNA forming a ball without microtubules at 50 nM after 24 hrs by hoechst 33342-based fluorescence microscopy. The class given is cell-based. The method, boiled down:
as §5

pIC50: −log10 of the molar value. Calls of active or inactive are those of the source. No cut-off for these calls is given here.

With `COc1cc2c(c(OC)c1OC)-c1ccc(OC)c(=O)cc1[C@@H](NC(=O)CCCCCCC(=O)OCCCCC[C@@H]1CC=CC(=O)O1)CC2`, the pIC50 (usually −log10 of the IC50, conventionally taken in molar units) was 4.48 in data set [1], 4.70 in data set [4] and 6.54 in data set [5]. In addition, the selectivity ratio in [2] was 1.6; in data set [3], greater than 100.

On to `COc1cc2c(c(OC)c1OC)-c1ccc(OC)c(=O)cc1[C@@H](NC(=O)CCCCCCCCCCCCCCC(=O)OCCCCC[C@@H]1CC=CC(=O)O1)CC2`, for which the pIC50 in data set [1] was 6.36; in data set [4] it was 5.10; in data set [5] it was 6.22. In addition, the selectivity ratio in data set [2] is less than 0.1; in data set [3], 0.7.

With `COc1cc2c(c(OC)c1OC)-c1ccc(OC)c(=O)cc1[C@@H](NC(=O)CCCCCCC(=O)OCCCCC[C@H]1CC=CC(=O)O1)CC2`, the pIC50 in [1] was 6.15; in data set [4] it was 4.40; in [5], 4.92. Besides, the selectivity ratio in data set [2] and in data set [3] was less than 0.1 each time.

`C/C=C/C[C@H](C)[C@@H](OC)[C@@H](C)[C@H](O)C[C@H]1OC(=O)C=C[C@H]1CC` [PIRONETIN]: the pIC50 was 7.60 in data set [6] and 8.10 in data set [9]. Besides, in [7], the “Ratio IC50” value is reported as 3. In addition, the Activity in data set [8] was greater than 15 µM. For the same compound, the selectivity ratio came to 2.6 in data set [2] and 2.8 in data set [3].

On to `COc1cc2c(c(OC)c1OC)-c1ccc(OC)c(=O)cc1[C@@H](NC(=O)CCCCCCCCCCCCCCC(=O)OCCCCC[C@H]1CC=CC(=O)O1)CC2`, for which the values for the pIC50 in [1], in data set [4] and in data set [5] were 6.30, 4.52 and 6.30, respectively. The selectivity ratio in data set [2] was less than 0.1; in data set [3], 1.

`CC(=O)O[C@@]12CO[C@@H]1C[C@H](O)[C@@]1(C)C(=O)[C@H](O)C3=C(C)[C@@H](OC(=O)[C@H](O)[C@@H](NC(=O)OC(C)(C)C)c4ccccc4)C[C@@](O)([C@@H](OC(=O)c4ccccc4)[C@H]21)C3(C)C`: the Activity in data set [8] amounted to 0.9 µM.

Regarding `COc1cc2c(c(OC)c1OC)-c1ccc(OC)c(=O)cc1[C@@H](NC(=O)CCCC(=O)OCCCCC[C@@H]1CC=CC(=O)O1)CC2`, the outcome in [10], in data set [12], in data set [14], in data set [17] and in data set [18] was Active. In addition, the Activity in data set [11] was greater than 80%; in [8] it was 6.6 µM; in [13], 18.1 µM; in data set [15] it was 5.7 µM; in data set [16] it was 21.7 µM. The pIC50 in [6] is 4.23; in [1], 5.22; in data set [4], 4.68; in data set [9], 6.30; in data set [5], 6.15. Besides, the “Ratio IC50” value in data set [7] stood at 118. For the same compound, the selectivity ratio in data set [2] was 0.3; in [3], 8.7.

For `COc1cc2c(c(OC)c1OC)-c1ccc(OC)c(=O)cc1[C@@H](NC(=O)CCCCCCCCCCC(=O)OCCCCC[C@@H]1CC=CC(=O)O1)CC2`, the result in data set [10], in data set [12], in [19], in data set [17] and in data set [18] was Active. Further, the Activity in [11] was greater than 80%; in data set [8] it was 6.3 µM; in data set [13] it was 2 µM; in data set [15], 5.7 µM; in data set [16], 6.9 µM. Also, the pIC50 was 4.58 in data set [6]; 5.85 in [1]; 4.74 in [4]; 6.62 in [9]; 6.48 in [5]. For the same compound, the “Ratio IC50” value in [7] is recorded as 110. Further, the selectivity ratio in data set [2] is less than 0.1; in data set [3], 4.2.

Regarding `COc1cc2c(c(OC)c1OC)-c1ccc(OC)c(=O)cc1[C@@H](NC(=O)CCCCCCCCCCC(=O)OCCCCC[C@H]1CC=CC(=O)O1)CC2`, the negative logarithm of the IC50 (pIC50) is 4.62 in data set [1], 4.40 in data set [4] and 6.52 in data set [5]. Moreover, the selectivity ratio was 0.6 in data set [2] and 80 in [3].

With `COc1cc2c(c(OC)c1OC)-c1ccc(OC)c(=O)cc1[C@@H](NC(=O)CCCC(=O)OCCCCC[C@H]1CC=CC(=O)O1)CC2`, the figures for the pIC50 in [1], in data set [4] and in data set [5] were 6.40, 4.19 and 4.72, respectively. In addition, the selectivity ratio in data set [2] and in data set [3] was less than 0.1 each time.

For `COc1cc2c(c(OC)c1OC)-c1ccc(OC)c(=O)cc1[C@@H](NC(C)=O)CC2` [COLCHICINE], the pIC50 is 6.51 in data set [6], 8.30 in [1] and 7.30 in [4]. The result in data set [20], in data set [21], in [22] and in [23] was Active.
